Where a chain is given by its changes, count along the chain named.
How the values were obtained:
TnIYD [1] = target: T1, TnIYD (Thermotoga neapolitana, UniProt B9K712); experiment: Active site ligand binding by quenching of FMNox fluorescence, wild-type TnIYD
T1 sequence (B9K712 1-186): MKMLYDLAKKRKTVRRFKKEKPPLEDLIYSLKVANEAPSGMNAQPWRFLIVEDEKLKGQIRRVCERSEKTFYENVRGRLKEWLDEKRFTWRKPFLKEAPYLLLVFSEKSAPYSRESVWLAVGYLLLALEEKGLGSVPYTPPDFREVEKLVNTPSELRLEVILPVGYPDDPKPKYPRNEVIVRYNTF

TnIYD [2] = target: T1, TnIYD; experiment: Catalytic dehalogenation, steady-state kinetics; assay type: biochemical; conditions: for Km / kcat: substrate of TnIYD
TnIYD M41A = target: T2, TnIYD M41A (Thermotoga neapolitana, UniProt B9K712, M41A); experiment: Active site ligand binding by quenching of FMNox fluorescence, M41A variant
T2 sequence (B9K712 1-186 M41A): T1 sequence (B9K712 1-186) with M41A
Method in brief: (§1)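 C-terminal His6-tagged T. neapolitana IYD variants, made by mutagenesis, were expressed in E. coli Rosetta2 and purified on Ni-NTA. They were incubated with ~300 μM FMN and quantified by bound-FMN A450. Excitation was 450 nm and emission 516–526 nm. Dilution-corrected F/F0 versus ligand was fit to a two-state binding isotherm.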

TnIYD M41A/Y112A = target: T3, TnIYD M41A/Y112A (Thermotoga neapolitana, UniProt B9K712, M41A/Y112A); assay type: binding
T3 sequence (B9K712 1-186 M41A/Y112A): T1 sequence (B9K712 1-186) with M41A, Y112A
Method in brief: as §1

TnIYD M41K = target: T4, TnIYD M41K (Thermotoga neapolitana, UniProt B9K712, M41K); experiment: Active site ligand binding by quenching of FMNox fluorescence, M41K variant
T4 sequence (B9K712 1-186 M41K): T1 sequence (B9K712 1-186) with M41K
Method in brief: as §1

TnIYD Y112A/W82A/F88A = target: T5, TnIYD Y112A/W82A/F88A (Thermotoga neapolitana, UniProt B9K712, F88A/W82A/Y112A); assay type: binding
T5 sequence (B9K712 1-186 W82A/F88A/Y112A): T1 sequence (B9K712 1-186) with W82A, F88A, Y112A
Method in brief: as §1

IYD from mesophiles = conditions: cited from earlier work
TnIYD Y112A = target: T6, TnIYD Y112A (Thermotoga neapolitana, UniProt B9K712, Y112A); experiment: Active site ligand binding by quenching of FMNox fluorescence, Y112A variant
T6 sequence (B9K712 1-186 Y112A): T1 sequence (B9K712 1-186) with Y112A
Method in brief: as §1

TnIYD M41F = target: T7, TnIYD M41F (Thermotoga neapolitana, UniProt B9K712, M41F); experiment: Active site ligand binding by quenching of FMNox fluorescence, M41F variant
T7 sequence (B9K712 1-186 M41F): T1 sequence (B9K712 1-186) with M41F
Method in brief: as §1

Oc1ccccc1I [2-IP, 2-iodophenol]
Kd (TnIYD [1]): 31 ± 1 µM
difference in Km values for I-Tyr and 2-IP (TnIYD [2]; 25 °C): 19,000 fold
difference of kcat relative to the kcat value of I-Tyr (TnIYD [2]; 25 °C): 2 fold
efficiency (kcat/Km) relative to that for iodotyrosine (TnIYD [2]; 25 °C): less than 0.01%
Km (TnIYD [2]; 25 °C): 4.2 mM
kcat (TnIYD [2]; 25 °C): 0.014 ± 0.001 s⁻¹
increase of kcat at 60 °C relative to 25 °C (TnIYD [2]; 60 °C vs 25 °C): less than 8 fold
Km (TnIYD [2]; 60 °C): 6.6 mM
kcat (TnIYD [2]; 60 °C): 0.108 ± 0.005 s⁻¹
kcat/Km smaller than that for I-Tyr (TnIYD [2]; at both temperatures (25 °C and 60 °C)): more than 10,000 fold

N[C@@H](Cc1ccc(O)cc1)C(=O)O [Tyr, tyrosine]
Kd (TnIYD M41A): 1.6 ± 0.2 µM
weakening of affinity by M41A substitution relative to wt TnIYD (TnIYD M41A; 25 °C): 3.6 fold
Kd (TnIYD M41A/Y112A): 0.95 ± 0.09 µM
decrease of affinity by M41A/Y112A variant relative to wt TnIYD (TnIYD M41A/Y112A; 25 °C): 2 fold
Kd (TnIYD M41K): 7.4 ± 0.2 µM
decrease of affinity by M41K variant relative to wt TnIYD (TnIYD M41K; 25 °C): 16 fold
Kd (TnIYD [1]): 0.45 ± 0.07 µM
Kd (TnIYD Y112A/W82A/F88A): 1200 ± 20 µM
weakening of binding by W82A/F88A/Y112A triple mutant relative to wt TnIYD (TnIYD Y112A/W82A/F88A; 25 °C): more than 2600 fold
affinity of Tyr to IYD from mesophiles (IYD from mesophiles): too weak to measure
Kd (TnIYD Y112A): 0.9 ± 0.1 µM
Kd (TnIYD M41F): 0.09 ± 0.06 µM
enhancement of binding by M41F variant relative to wt TnIYD (TnIYD M41F; 25 °C): 5 fold
